Data reported in ChEMBL document CHEMBL1126715, “Synthesis and tissue distribution of (m-[125I]iodobenzyl)trozamicol ([125I]MIBT): potential radioligand for mapping central cholinergic innervation” (J Med Chem, 1993).

What was measured:
Rattus norvegicus [1] = organism: Rattus norvegicus; experiment: Effect of vesamicol on the accumulation in rat kidney in group 1 (n=3); type: ADME, organism-based; conditions: in vivo
Rattus norvegicus [2] = organism: Rattus norvegicus; experiment: Tissue distribution in rat lung after 180 minutes (n=3); type: ADME, organism-based; conditions: in vivo, 3 h
Outline: (§1)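 Male Wistar rats (200-350 g) under ether, iv [125I]tracer (3-5 μCi in 0.1 mL 50% aqueous EtOH). At 5, 30, 60 or 180 min, blood taken by cardiac puncture and the rat killed by cardiectomy. Organs weighed and γ-counted against 1:100 dilutions of the injected dose; results in % injected dose/g, with range.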

Rattus norvegicus [3] = organism: Rattus norvegicus; experiment: Tissue distribution in rat lung after 30 minutes (n=3); type: ADME, organism-based; conditions: in vivo, 0.5 h
Outline: (§2)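 Male Wistar rats (200-350 g) under ether anesthesia; radiotracer (3-5 μCi in 0.1 mL 50% aqueous ethanol) given iv. At 5, 30, 60 and 180 min, blood was drawn by cardiac puncture and animals were killed by cardiectomy. Organs were weighed and γ-counted against a 1:100 dilution of the injected dose. Results are given as % injected dose/g tissue; ratios are taken between tissue levels.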

Rattus norvegicus [4] = organism: Rattus norvegicus; experiment: Tissue distribution in rat heart after 5 minutes (n=3); type: ADME, organism-based; conditions: in vivo; outline: as §2
Rattus norvegicus [5] = organism: Rattus norvegicus; experiment: Tissue distribution in rat brain after 180 minutes (n=3); type: ADME, organism-based; conditions: in vivo, 3 h; outline: as §1
Rattus norvegicus [6] = organism: Rattus norvegicus; experiment: Effect of vesamicol on the accumulation in rat spleen in group 2 (n=3); type: ADME, organism-based; conditions: in vivo
Outline: (§3)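 Male Wistar rats (n = 4/group) given iv vehicle (100 μL 50% aqueous EtOH) or dl-vesamicol (1.01 μmol/kg); 15 min later iv radiotracer (2.0 μCi in 100 μL 50% aqueous EtOH); killed 30 min post-tracer. Blood by cardiac puncture, organs weighed and γ-counted vs 1:100 injected-dose dilution; % dose/g tissue (range); tissue/blood ratios.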

Rattus norvegicus [7] = organism: Rattus norvegicus; experiment: Tissue distribution in rat blood after 30 minutes (n=3); type: ADME, organism-based; conditions: in vivo, 0.5 h; outline: as §2
Rattus norvegicus [8] = organism: Rattus norvegicus; experiment: Ratio of tissue distribution between rat heart and blood after 5 min; type: ADME, organism-based; conditions: other tissue, 5 min; outline: as §2
Rattus norvegicus [9] = organism: Rattus norvegicus; experiment: Tissue distribution in rat brain after 60 minutes (n=3); type: ADME, organism-based; conditions: in vivo, 1 h; outline: as §2
Rattus norvegicus [10] = organism: Rattus norvegicus; experiment: Ratio of tissue distribution between rat brain and blood after 5 min; type: ADME, organism-based; conditions: brain, 5 min
Outline: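 Male Wistar rats (200-350 g) under ether anesthesia, iv radiotracer (3-5 μCi in 0.1 mL 50% aqueous ethanol). At 5, 30, 60, 180 min blood taken by cardiac puncture, animal killed by cardiectomy; organs weighed, γ-counted against 1:100 injected-dose dilution; % injected dose/g tissue; brain/blood ratio.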

Rattus norvegicus [11] = organism: Rattus norvegicus; experiment: Effect of vesamicol on the accumulation in rat kidney in group 2 (n=3); type: ADME, organism-based; conditions: in vivo
Rattus norvegicus [12] = organism: Rattus norvegicus; experiment: Tissue distribution in rat muscle after 30 minutes (n=3); type: ADME, organism-based; conditions: in vivo, 0.5 h; outline: as §1
Rattus norvegicus [13] = organism: Rattus norvegicus; experiment: Effect of vesamicol on the accumulation in rat heart in group 1 […]; type: ADME, organism-based; conditions: in vivo; outline: as §3
Rattus norvegicus [14] = organism: Rattus norvegicus; experiment: Ratio of tissue distribution between rat heart and blood after 30 min; type: ADME, organism-based; conditions: other tissue, 0.5 h; outline: as §2
Rattus norvegicus [15] = organism: Rattus norvegicus; experiment: Tissue distribution in rat liver after 180 minutes (n=3); type: ADME, organism-based; conditions: in vivo, 3 h; outline: as §1
Rattus norvegicus [16] = organism: Rattus norvegicus; experiment: Effect of vesamicol on the accumulation in rat thyroid in group 2 (n=3); type: ADME, organism-based, Thyroid gland; conditions: in vivo; outline: as §3
Rattus norvegicus [17] = organism: Rattus norvegicus; experiment: Tissue distribution in rat heart after 30 minutes (n=3); type: ADME, organism-based; conditions: in vivo, 0.5 h; outline: as §1
Rattus norvegicus [18] = organism: Rattus norvegicus; experiment: Tissue distribution in rat muscle after 5 minutes (n=3); type: ADME, organism-based; conditions: in vivo; outline: as §2
Rattus norvegicus [19] = organism: Rattus norvegicus; experiment: Tissue distribution in rat kidney after 5 minutes (n=3); type: ADME, organism-based; conditions: in vivo; outline: as §2
Rattus norvegicus [20] = organism: Rattus norvegicus; experiment: Tissue distribution in rat muscle after 60 minutes (n=3); type: ADME, organism-based; conditions: in vivo, 1 h; outline: as §1
Rattus norvegicus [21] = organism: Rattus norvegicus; experiment: Tissue distribution in rat spleen after 30 minutes (n=3); type: ADME, organism-based; conditions: in vivo, 0.5 h; outline: as §2
Rattus norvegicus [22] = organism: Rattus norvegicus; experiment: Tissue distribution in rat thyroid after 180 minutes (n=3); type: ADME, organism-based, Thyroid gland; conditions: in vivo, 3 h; outline: as §2
Rattus norvegicus [23] = organism: Rattus norvegicus; experiment: Tissue distribution in rat muscle after 180 minutes (n=3); type: ADME, organism-based; conditions: in vivo, 3 h; outline: as §2
[24] = Ratio of effect of vesamicol on the accumulation between rat brain and blood in group 1; type: ADME, organism-based; outline: as §3
Rattus norvegicus [25] = organism: Rattus norvegicus; experiment: Effect of vesamicol on the accumulation in rat muscle in group 2 (n=3); type: ADME, organism-based, Muscle tissue; conditions: in vivo; outline: as §3
[26] = Ratio of tissue distribution between rat heart and blood after 180 min; type: ADME, organism-based; outline: as §2
Rattus norvegicus [27] = organism: Rattus norvegicus; experiment: Effect of vesamicol on the accumulation in rat lung in group 1 (n=3); type: ADME, organism-based; conditions: in vivo; outline: as §3
Rattus norvegicus [28] = organism: Rattus norvegicus; experiment: Effect of vesamicol on the accumulation in rat heart in group 2 (n=3); type: ADME, organism-based; conditions: in vivo; outline: as §3
Rattus norvegicus [29] = organism: Rattus norvegicus; experiment: Tissue distribution in rat liver after 60 minutes (n=3); type: ADME, organism-based; conditions: in vivo, 1 h; outline: as §2
Rattus norvegicus [30] = organism: Rattus norvegicus; experiment: Effect of vesamicol on the accumulation in rat lung in group 2 (n=3); type: ADME, organism-based; conditions: in vivo
[31] = Ratio of effect of vesamicol on the accumulation between rat brain and blood in group 2; type: ADME, organism-based; outline: as §3
Rattus norvegicus [32] = organism: Rattus norvegicus; experiment: Ratio of tissue distribution between rat brain and blood after 60 min; type: ADME, organism-based; conditions: 1 h; outline: as §2
Rattus norvegicus [33] = organism: Rattus norvegicus; experiment: Tissue distribution in rat spleen after 5 minutes (n=3); type: ADME, organism-based; conditions: in vivo; outline: as §1
Rattus norvegicus [34] = organism: Rattus norvegicus; experiment: Tissue distribution in rat liver after 5 minutes (n=3); type: ADME, organism-based; conditions: in vivo; outline: as §1
[35] = Ratio of effect of vesamicol on the accumulation between rat heart and blood in group 2; type: ADME, organism-based; outline: as §3
Rattus norvegicus [36] = organism: Rattus norvegicus; experiment: Tissue distribution in rat thyroid after 5 minutes (n=3); type: ADME, organism-based, Thyroid gland; conditions: in vivo; outline: as §1

With `O[C@@H]1CCN(Cc2cccc([125I])c2)C[C@H]1N1CCC(c2ccccc2)CC1` (stereo in doubt; (-)) the Dose/g (Rattus norvegicus [1]) was 2.45%, the Dose/g (Rattus norvegicus [2]) was 2.01% and the Dose/g (Rattus norvegicus [3]) was 3.21%. The Dose/g (Rattus norvegicus [4]) was 1.32%, the Dose/g (Rattus norvegicus [5]) was 0.92% and the Dose/g (Rattus norvegicus [6]) was 0.8%. For the same compound, the Dose/g (Rattus norvegicus [7]) was 0.11%, the Ratio (Rattus norvegicus [8]) was 6.07 and the Dose/g (Rattus norvegicus [9]) was 0.83%. The Ratio (Rattus norvegicus [10]) was 4.27, the Dose/g (Rattus norvegicus [11]) was 1.13% and the Dose/g (Rattus norvegicus [12]) was 0.3%. The Dose/g (Rattus norvegicus [13]) was 0.59%, the Ratio (Rattus norvegicus [14]) was 6.87 and the Dose/g (Rattus norvegicus [15]) was 2.23%. For the same compound, the Dose/g (Rattus norvegicus [16]) was 4.56%, the Dose/g (Rattus norvegicus [17]) was 0.75% and the Dose/g (Rattus norvegicus [18]) was 0.46%. For the same compound, the Dose/g (Rattus norvegicus [19]) was 3.71%, the Dose/g (Rattus norvegicus [20]) was 0.28% and the Dose/g (Rattus norvegicus [21]) was 1.24%. It also gave a Dose/g (Rattus norvegicus [22]) of 11.55%, a Dose/g (Rattus norvegicus [23]) of 0.27% and a Kp [24] of 6.45. The Dose/g (Rattus norvegicus [25]) was 0.16%, the Kp at 3 h [26] was 5.32 and the Dose/g (Rattus norvegicus [27]) was 2.36%. It also gave a Dose/g (Rattus norvegicus [28]) of 0.3%, a Dose/g (Rattus norvegicus [29]) of 2.63% and a Dose/g (Rattus norvegicus [30]) of 1.59%. The Kp [31] was 5.59, the Ratio (Rattus norvegicus [32]) was 8.51 and the Dose/g (Rattus norvegicus [33]) was 1.04%. The Dose/g (Rattus norvegicus [34]) was 2.07%, the Kp [35] was 2.4 and the Dose/g (Rattus norvegicus [36]) was 2.67%.
